Molecules are shown by their SMILES. A value given as a limit tells only on which side of the number the result lay.

Data set [1] in a line: Cytotoxicity against human SKOV3 cells assessed as growth inhibition after 48 hrs by SRB assay. In kind it is functional, SK-OV-3. Summed up:
(§1)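 Cells kept at 37 °C, 5% CO2, up to passage 15. Plated at 7500 cells/well in DMEM with 5% FBS and 1% gentamycin, grown 24 h, then given 10-fold serial dilutions for 48 h. Fixed with 10% TCA (final), SRB-stained, read at 540 nm, normalized at 630 nm. GI50 is the concentration halving net protein staining versus controls, taken from optical density data.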
(In general: Sulforhodamine B stains cellular protein and so reports cell mass.)

Data set [2] relates to NCI-H460. Description: Cytotoxicity against human NCI-H460 cells assessed as growth inhibition after 48 hrs by SRB assay. In kind it is functional. Summed up: as §1
The nature of data set [3]: Cytotoxicity against human DU145 cells assessed as growth inhibition after 48 hrs by SRB assay. In kind it is functional, DU-145. Summed up: as §1
For data set [4], the target named is Tubulin (Bos taurus) (UniProt Q6B856+Q862L2+Q862F3). Description: Displacement of [3H]colchicine from bovine brain tubulin at 5 uM after 10 mins by scintillation counting analysis. In a few lines: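 1.0 μM tubulin with 5.0 μM [3H]colchicine and inhibitor at 1.0 or 5.0 μM. Buffer: 5% DMSO, 1.0 M monosodium glutamate pH 6.6, 0.5 mg/mL BSA, 0.1 M glucose-1-phosphate, 1.0 mM MgCl2, 1.0 mM GTP. Incubated 10 min at 37 °C, stopped with ice-cold water, collected on DEAE-cellulose filters and scintillation counted. Corrected for filter binding without tubulin; % inhibition against no-inhibitor controls.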
A general note: Loss of bound radioactivity is the signal in a displacement assay; it reports binding, not function.

Data set [5] addresses Tubulin (Bos taurus, UniProt Q6B856+Q862L2+Q862F3). Description: Inhibition of bovine brain tubulin polymerization preincubated for 15 mins by spectrophotometric analysis. Summed up: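 Purified bovine brain tubulin, 1.0 mg/mL (10 μM), in 0.8 M monosodium glutamate pH 6.6 with 4% DMSO and varied compound. Temperature jumped from 0 to 30 °C; turbidity at 350 nm followed for 20 min.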

The target in data set [6] is T1, Leucine aminopeptidase (Sus scrofa, UniProt Q29571).
T1 sequence (Q29571 whole entry): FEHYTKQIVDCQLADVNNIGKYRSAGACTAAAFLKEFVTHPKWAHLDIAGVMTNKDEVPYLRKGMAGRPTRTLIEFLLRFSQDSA
Description: Prodrug conversion assessed as porcine leucine aminopeptidase-mediated compound cleavage after 24 hrs using 3.6 units of enzyme by HPLC analysis. The format is ADME. Conditions: pig. Summed up:
(§2)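 Porcine kidney microsomal LAP; units defined with 24 mM L-leucine p-nitroanilide in 50 mM sodium phosphate pH 7.2 at 37 °C. Enzyme preincubated in the same buffer at 37 °C, then substrate added. Aliquots were quenched with acetonitrile on ice, centrifuged and run on C18 HPLC (acetonitrile/water, 0.05% TFA, 1.0 mL/min, 22 °C, diode-array UV). Cleavage % from the parent/prodrug peak-area ratio; amounts from calibration curves.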

Data set [7] deals with T1, Leucine aminopeptidase. In words: Prodrug conversion assessed as porcine leucine aminopeptidase-mediated compound cleavage by HPLC analysis. Conditions: pig. In kind it is ADME. Summed up: as §2
Data set [8] is described as follows: Retention time of the compound by HPLC analysis. In kind it is physicochemical. Summed up:
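Reversed-phase C18 HPLC (4.6 × 150 mm, 5 μm) at 25 °C with diode-array detection at 190–400 nm. Acetonitrile against water or 0.1% TFA/water. Gradient 10% to 100% acetonitrile over 40 min, or in method C 10% acetonitrile for 5 min then to 100% over 5–25 min, at 1.0 mL/min.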

Data set [9] addresses T1, Leucine aminopeptidase. In words: Activity at porcine leucine aminopeptidase by HPLC analysis. In kind it is ADME. Conditions: pig. In a few lines:
as §2

As a reminder, the GI50 is the concentration at which growth is held to half of that of the control. On to `COc1ccc2c(c1NC(=O)[C@@H](N)CO)CCC=C2c1cc(OC)c(OC)c(OC)c1`, for which the GI50 in data set [1] (Homo sapiens, SK-OV-3, 48 h) worked out at 13700 nM; in data set [2] (Homo sapiens, NCI-H460, 48 h) it was 31100 nM; in data set [3] (Homo sapiens, DU-145, 48 h), 40600 nM.
The term inhibition denotes the drop in the measured response relative to a control, in per cent. What is called IC50 is the point on the concentration scale where inhibition reaches its midpoint. A lower IC50 goes with higher potency. For the compound `COc1ccc2c(c1N)CCCC=C2c1cc(OC)c(OC)c(OC)c1`, the GI50 stood at 0.137 nM in [1] (Homo sapiens, SK-OV-3, 48 h); 1.85 nM in data set [2] (Homo sapiens, NCI-H460, 48 h); 2.26 nM in [3] (Homo sapiens, DU-145, 48 h). The inhibition in [4] came to 82%. Besides, the IC50 in [5] was determined as 1300 nM.
Take `COc1ccc(/C=C\c2cc(OC)c(OC)c(OC)c2)c(NC(=O)CN)c1`: the GI50 in data set [1] (Homo sapiens, SK-OV-3, 48 h) was found to be 32.3 nM; in data set [2] (Homo sapiens, NCI-H460, 48 h), 53.2 nM; in [3] (Homo sapiens, DU-145, 48 h), 43.6 nM.
With `COc1ccc2c(c1NC(=O)[C@@H](N)CO)CCCC=C2c1cc(OC)c(OC)c(OC)c1`, the GI50 was 44900 nM in data set [1] (Homo sapiens, SK-OV-3, 48 h); 45900 nM in [2] (Homo sapiens, NCI-H460, 48 h); above 81300 nM in [3] (Homo sapiens, DU-145, 48 h).
`COc1ccc2c(c1NC(=O)[C@@H](N)CO)CCC=C2c1cc(OC)c(OC)c(OC)c1.Cl`: the GI50 in data set [1] was determined as 11600 nM; in data set [2], 18600 nM; in [3] it was 26000 nM. Moreover, the Drug metabolism in data set [6] and in data set [7] was below 10% each time.
Consider `COc1ccc2c(c1N)CCC=C2c1cc(OC)c(OC)c(OC)c1`, for which the Retention_time in data set [8] stood at 12.1 min.
With `COc1ccc(/C=C\c2cc(OC)c(OC)c(OC)c2)c(N)c1.Cl`, the figures for the GI50 in data set [1], in [2] and in data set [3] were 7.35 nM, 26.3 nM and 28.5 nM, respectively. Besides, the IC50 in [5] turned out to be 2500 nM.
Turning to `COc1ccc2c(c1NC(=O)[C@@H](N)CO)CCCC=C2c1cc(OC)c(OC)c(OC)c1.Cl`, the GI50 in data set [1] came to 47000 nM. Also, the Drug metabolism in data set [6] and in [7] was below 10% throughout.
For `COc1ccc(/C=C\c2cc(OC)c(OC)c(OC)c2)cc1NC(=O)[C@@H](N)CO.Cl`, the GI50 amounted to 3.96 nM in [1], 3.87 nM in [2] and 3.34 nM in [3]. Further, the IC50 in data set [5] was 13000 nM. In [7], the Drug metabolism came to 95%.
Regarding `COc1ccc(/C=C\c2cc(OC)c(OC)c(OC)c2)c(NC(=O)CN)c1.Cl`, the 50% growth inhibitory concentration (GI50) stood at 48.5 nM in data set [1], 29.2 nM in data set [2] and 44.7 nM in data set [3]. The Activity in data set [9] turned out to be 180 µM/min. The Drug metabolism in data set [7] was 100%.
Regarding `COc1ccc(/C=C\c2cc(OC)c(OC)c(OC)c2)c(NC(=O)[C@@H](N)CO)c1`, the GI50 in data set [1] (Homo sapiens, SK-OV-3, 48 h) stood at 39.5 nM; in [2] (Homo sapiens, NCI-H460, 48 h), 33.3 nM; in data set [3] (Homo sapiens, DU-145, 48 h) it was 34.7 nM.
With `COc1ccc(/C=C\c2cc(OC)c(OC)c(OC)c2)c(NC(=O)[C@@H](N)CO)c1NC(=O)[C@@H](N)CO`, the results for the 50% growth inhibitory concentration (GI50) in data set [1], in [2] and in [3] were 25900 nM, 24400 nM and 33600 nM, respectively. Moreover, the Drug metabolism result in data set [7] is “metabolite_notdetected”.
`COc1ccc(/C=C\c2cc(OC)c(OC)c(OC)c2)cc1NC(=O)[C@@H](N)CO` [OMBRABULIN]: the results for the GI50 in [1], in data set [2] and in data set [3] were 9.02 nM, 24.1 nM and 16.4 nM, respectively. In [5], this compound registered an IC50 of 14000 nM. Moreover, the Drug metabolism in [7] amounted to 95%.

(Values after ChEMBL document CHEMBL3763088, “Design, synthesis, and biological evaluation of water-soluble amino acid prodrug conjugates derived from combretastatin, dihydronaphthalene, and benzosuberene-based parent vascular disrupting agents” (Bioorg Med Chem, 2016).)
